Bioassay records from PubChem BioAssay.
Compounds with a hit are over-represented: about 2.5% of the library has one in this group of screens.
ADAM10 inh: inhibitors of human ADAM10; O14672; actives 0.62% (n = 370,000); recombinant ADAM10, EDANS/DABCYL FRET peptide cleavage, 3 h; inhibition, % at 7 µM; AID 720582;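 active means inhibition above a per-campaign cutoff equal to the mean of compounds falling between control-based bounds plus 3 SD, cut at about 20% in these data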;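 further: 0% = DMSO wells while the 100% control is not disclosed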
NR2E3 ag-1: agonists of human NR2E3 nuclear receptor | Q9Y5X4 | inhibition of corepressor binding, % at 3.98 µM | actives 0.35% (n = 360,000) | CHO-S Gal4-NCOR/VP16-NR2E3 two-hybrid, luciferase;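 active means inhibition above the mean of all tested compounds plus 3 SD, cut at about 70% in these data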;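 further: 0% = DMSO with NR2E3 transfected cells and 100% = cells lacking NR2E3 construct; higher means lower luciferase signal from less NR2E3 corepressor binding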
Target sequence (Q9Y5X4 whole entry, looked up, the tested form may be a part): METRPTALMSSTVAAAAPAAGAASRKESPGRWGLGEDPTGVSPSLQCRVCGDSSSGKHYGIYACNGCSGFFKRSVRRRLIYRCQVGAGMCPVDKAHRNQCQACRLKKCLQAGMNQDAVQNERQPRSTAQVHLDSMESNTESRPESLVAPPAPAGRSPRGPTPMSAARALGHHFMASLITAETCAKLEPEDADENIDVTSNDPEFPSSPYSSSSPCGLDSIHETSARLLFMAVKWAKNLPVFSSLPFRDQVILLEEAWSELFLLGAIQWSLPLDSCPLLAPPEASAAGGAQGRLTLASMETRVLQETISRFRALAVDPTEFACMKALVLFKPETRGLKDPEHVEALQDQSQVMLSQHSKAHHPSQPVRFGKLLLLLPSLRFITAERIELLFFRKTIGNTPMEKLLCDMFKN
JMJD2C inh: human JMJD2C demethylase inhibition; Q9H3R0; GST-JMJD2C(1-420) H3K9me3 demethylation, DELFIA europium; inhibition, % at 2.35 µM; actives 0.069% (n = 330,000); AID 2099;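 active means more than half of a compound's replicate wells show inhibition beyond 50%, single wells judged on their own value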;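 further: signal counts dimethyl H3K9 product captured on neutravidin plate; 0% = median of DMSO wells and 100% = 0.3 times that DMSO median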
ADAM17 inh: inhibits human ADAM17; P78536; recombinant ADAM17, EDANS/DABCYL FRET peptide cleavage; inhibition, % at 6.95 µM; actives 0.83% (n = 370,000); AID 720648;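 active means inhibition above the mean of compounds lying between control limits plus 3 SD, set per campaign, cut at about 8.5% in these data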;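 further: 0% = DMSO-only wells as the low control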
NR2E3 ag-2: agonists of human nuclear receptor NR2E3; Q9Y5X4; GST-NR2E3/biotin-RetCOR TR-FRET, 1536-well; inhibition of corepressor binding, % at 4.78 µM; actives 0.12% (n = 320,000);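 active means percent inhibition above the cutoff of mean plus 3 SD of all tested compounds, set per screening campaign, cut at about 20% in these data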;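 further: 0% = DMSO wells and 100% = biotin wells as full block of FRET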
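Material – GST-tagged NR2E3 plus biotinylated RetCOR corepressor · Quantity – NR2E3 fusion 1.35 nM · Times – 5 h incubation at 4 °C · Medium – pH 7.5 Tris-based buffer · Technique – TR-FRET, Eu(K)-anti-GST donor, streptavidin-D2 acceptor, ex 340, em 617/671 nm · Benchmarks – high control biotin, low control 0.6% DMSO · Format – 1536-well plates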
proKLK7 act: activators of human kallikrein-7 zymogen. purified proKLK7, EDANS-DABCYL substrate fluorescence; 100% is mature enzyme control, 0% vehicle. actives 0.9% (n = 370,000). P49862. activation, % at 7 µM;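 active means activation above the mean of all tested compounds plus 3 SD, computed per campaign excluding outliers beyond control limits, cut at about 13% in these data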
proKLK7 act conf: confirmation of human kallikrein-7 zymogen activators. shares compounds with proKLK7 act. purified proKLK7, EDANS-DABCYL substrate fluorescence; scaled: vehicle 0, mature enzyme 100. activation, % at 7 µM. actives 68% (n = 3,200). AID 686949;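 active means activation, as change over the incubation, above the mean of all tested compounds plus 3 SD, cut at about 13% in these data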
EDANS interfere: optically interferes with EDANS-DABCYL signal, flagging KLK7 hits. shares compounds with proKLK7 act. EDANS-DABCYL substrate fluorescence interference, no enzyme, 4 h; solvent 0%, active enzyme control 100%. activation, % at 7 µM. actives 80% (n = 3,200). AID 686952;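 active means activation above the all-compound mean plus 3 SD, ignoring values outside control-based bounds, cut at about 4.8% in these data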;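 further: value is the 4 h activation minus the activation read at time zero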
Active calls of the source: *; i = inactive; . = no result shown.

SMILES | ADAM10 inh | NR2E3 ag-1 | JMJD2C inh | ADAM17 inh | NR2E3 ag-2 | proKLK7 act | proKLK7 act conf | EDANS interfere
c1cc2c3c(cccc3c1)C(N1CCCCCC1)=N2 | -162 | -18 | 10 | -40 | -1 | 52* | 7 | 9.4*
Cc1ccc(Cl)cc1NC(=O)c1cc(NC(=O)C2CCCCC2C(=O)O)ccc1N1CCOCC1 (stereo unspecified) | 0 | -7 | 3 | -2 | 1 | 0 | . | .
N#Cc1cc(-c2ccccc2)nnc1Sc1ccc(F)cc1 | 5 | 3 | 15 | 0 | 0 | 0 | . | .
O=C1CCC[C@@H]2C=C[C@H](c3ccc(Br)cc3)[C@H]3CCN1[C@@H]32 | 2 | 3 | . | -5 | . | 0 | . | .
Cc1ccc(C)c(NCC(O)c2ccccc2)c1 (stereo unspecified) | -3 | -12 | 10 | -3 | -3 | 1 | . | .
CN(C)CCNC(=O)c1cccc(-c2cccc3nncn23)c1 | -166 | -3 | . | -35 | . | 1 | . | .
C=CCOC(=O)C1=C[C@H](C2CCCCC2)C[C@H](OCc2ccc(CO)cc2)O1 | 6 | -8 | 4 | -3 | 1 | 0 | . | .
CCC(=O)N1c2ccc(C)cc2C2=NNC(=S)NC21O (stereo unspecified) | 8 | -20 | 11 | 1 | -1 | 0 | . | .
CC(=O)Oc1ccc2c(C)c(CC(=O)N3CCN(C(=O)C4COc5ccccc5O4)CC3)c(=O)oc2c1C (stereo unspecified) | i | -9 | 21 | -400 | 3 | 155* | 344* | 368*
NC(c1csc(Nc2ccc(C(=O)NCCCO)cn2)n1)c1ccccc1Cl (stereo unspecified) | -16 | -28 | . | -3 | . | -1 | . | .
Cc1ccc(Cn2c(=S)[nH]c3ccc(N4CCOCC4)cc3c2=O)o1 | -187 | -16 | 0 | -35 | 4 | 45* | 101* | 105*
CN1C(=O)c2ccccc2N(C)C1c1cccc(O)c1 (stereo unspecified) | i | 22 | -6 | i | 1 | 50* | 32* | 35*
C/C(=N\NC(=S)NCCc1ccccc1)c1cccc(Br)c1 | 9 | 27 | 12 | -2 | -2 | 0 | . | .
COc1ccc2c(C)cc(=O)oc2c1OCC(O)CN1CCOCC1 (stereo unspecified) | -186 | -6 | . | -53 | . | 15* | 7 | 10*
CCN(CC)C(=O)[C@H]1C[C@H](CC(=O)NCCCN(C)C)C(=O)N2CCc3c([nH]c4cc(-c5ccco5)ccc34)[C@]12C | -305 | -17 | . | -69 | . | 90* | 73* | 84*
CCOC(=O)N1CCN(C(=O)Nc2ccc3nc(-c4ccccn4)c(-c4ccccn4)nc3c2)CC1 | -382 | -6 | 3 | -137 | 3 | 32* | 32* | 33*
CCC(=O)N1CCCc2cc(S(=O)(=O)N3CCN(c4ncccn4)CC3)ccc21 | -8 | -7 | -16 | -1 | 0 | 0 | . | .
COC(=O)C1(C(=O)OC)c2ccccc2CN(S(=O)(=O)c2ccc(C)cc2)C1CC(C)=O (stereo unspecified) | 0 | . | . | 0 | . | 0 | . | .
COc1ccc(NC(=O)c2cc(=O)[nH]c3ccccc23)cc1 | 2 | -20 | -16 | 5 | -1 | 0 | . | .
N#CC(Sc1ccccn1)c1ccc(Cl)cc1 (stereo unspecified) | -120 | 5 | 0 | -40 | 4 | 16* | 10 | 12*
CCCCN1C(=O)c2cccc3cc(O)cc(c23)C1=O | -3 | -7 | -1 | -2 | -1 | 31* | 48* | 68*
Cc1ccc(NC(=O)C2CC2C)c(Cl)c1 (stereo unspecified) | 1 | -31 | -2 | 2 | -2 | 0 | . | .
CCc1ccc(-c2cnc3nc[nH]c(=O)c3n2)cc1 | i | -33 | . | -411 | -5 | 15* | 38* | 39*
COc1ccc(C2C(C#N)=C(C)NC(C)=C2C#N)c(OC)c1 | -18 | -1 | 1 | -6 | 4 | 0 | . | .
